Only some compounds are listed: those with a hit (about 1.6% of all), similar ones and a draw of the others.
ABCB1 inh = ABCB1 efflux pump inhibitors, primary screen, cell-based, multiplex, flow cytometry, ABCG2 counter-screen | CCRF-Adr cells, JC-1 efflux | ATP-dependent translocase ABCB1 (Homo sapiens), P08183 | AID 1326, 2008 | 0.067% of 190,000 active | inhibition, % at 6.6 µM; in the data active means inhibition above about 40%;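 further: 0% = vehicle and 100% = reference inhibitor; higher value means more JC-1 retained so stronger ABCB1 efflux block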
HSV replic up = enhancers of HSV replication in host cells, fold increase, host cell viability; HSV replication augmentation in cells; maximum fold increase; 0.005% of 220,000 active; AID 1956, 2009; in the data active means maximum fold increase above about 1.5; tested in PC3 cells
PKD1 kinase inh = inhibitors of human PKD1 kinase, biochemical, fluorescence polarization; Serine/threonine-protein kinase D1 (Homo sapiens), Q15139; PKD1 kinase fluorescence polarization assay; inhibition, % (concentration not given with the values); 0.056% of 200,000 active; AID 797, 2007; in the data active means inhibition above about 50%
NCF1 inh = p47phox/p22phox peptide binding inhibitors, primary screen, biochemical, uHTS, NADPH oxidase regulatory subunit; AID 1274, 2008; inhibition, % at 24.7 µM; fluorescence polarization, 2 h; 0.53% of 220,000 active;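 active means inhibition above about 30%, limit read from the data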;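 further: 0% = p47phox with labelled peptide and 100% = labelled peptide alone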
PHOSPHO1 block = PubChem AID 1565. recombinant PHOSPHO1, absorbance phosphatase assay. Phosphoethanolamine/phosphocholine phosphatase (Homo sapiens), Q8TCT1. 1.1% of 290,000 active. inhibition, % at 13.3 µM; in the data active means inhibition above about 60%
Target sequence (Q8TCT1 whole entry, looked up): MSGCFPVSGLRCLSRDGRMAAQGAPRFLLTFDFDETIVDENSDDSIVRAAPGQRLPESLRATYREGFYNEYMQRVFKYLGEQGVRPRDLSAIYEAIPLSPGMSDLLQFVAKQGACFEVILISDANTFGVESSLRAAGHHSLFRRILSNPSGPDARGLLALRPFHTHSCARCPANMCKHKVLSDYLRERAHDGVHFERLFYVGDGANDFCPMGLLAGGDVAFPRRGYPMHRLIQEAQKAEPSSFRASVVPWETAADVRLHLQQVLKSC
ABCG2 inh = ABCG2 efflux pump inhibitors, primary screen, multiplex with ABCB1, IgMXP3 cells, flow cytometry; Broad substrate specificity ATP-binding cassette transporter ABCG2 (Homo sapiens), Q9UNQ0; JC-1 efflux; inhibition, % at 6.6 µM; 0.1% of 190,000 active; AID 1325, 2008;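 active means inhibition above 80%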;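 further: 0% = DMSO and 100% = nicardipine control wells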
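test system = two drug-resistant human cell lines, ABCG2 and ABCB1 | amount = 3 million cells/mL final, two lines in 1:1 ratio | reagent = JC-1 transporter substrate | doses = one concentration, 6.6 µM final | incubation = 10 min at 25 °C | signal = flow cytometric JC-1 green MFI at 530 nm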
An asterisk follows results filed as active; i = inactive; . = not tested or not shown.

SMILES	ABCB1 inh	HSV replic up	PKD1 kinase inh	NCF1 inh	PHOSPHO1 block	ABCG2 inh
S=c1[nH]nc(-c2cccs2)n1/N=C/c1cn(-c2ccccc2)nc1-c1ccccc1	.	i	.	-22	-84	.
CCn1c(COc2ccc(C)cc2)nnc1SCc1ccc(C#N)cc1	1	i	-4	-11	94*	1
O=C(Nc1cccc(-c2cn3ccccc3n2)c1)c1cc2ccccc2oc1=O	0	i	-5	43*	25	-2
Cc1ccc(C(O)CCc2ccc(N)cc2)cc1 (stereo not drawn)	.	.	.	.	27	.
CC1CCC2(CC1)NC(=S)N(C(C)(C)C)N2 (stereo not drawn)	.	i	.	-8	-1	.
CCOC(=O)c1c(NC(=O)C(=O)N/N=C/c2ccccc2O)sc2c1CCCCC2	0	i	-4	-6	-6	-5
O=C(Cn1cnc2sc3c(c2c1=O)CCCC3)NCC(=O)Nc1ccc(F)cc1F	.	.	.	.	65*	.
CN(C)C=NC1=NN(c2cccc(C(F)(F)F)c2)CC1	0	i	-4	-7	97*	2
Cc1ccccc1OCC(=O)Nc1ccccc1NC(=O)c1ccco1	.	.	.	.	15	.
CCCc1cc(=O)n2nc(N3CCC(C(=O)N4CCN(c5ccc(OC)cc5)CC4)CC3)sc2n1	.	.	.	.	64*	.
CCCC1CCc2c(sc(N)c2C(N)=O)C1 (stereo not drawn)	1	i	4	-31	95*	3
CN(C)CCCNS(=O)(=O)c1ccc(Oc2ncc(C(F)(F)F)cc2Cl)cc1	0	i	-5	-8	33	1
Cc1sc2nc(CSC(C)C(=O)N3CCOCC3)[nH]c(=O)c2c1C (stereo not drawn)	.	.	.	.	43	.
O=C(/C=C/c1ccccc1[N+](=O)[O-])NC1CCCC1	1	i	3	-14	37	20
S=c1[nH]nc(-c2ccco2)n1/N=C/C=C/c1ccco1	-1	i	-11	-10	69*	-7
CCN(Cc1ccccc1)C(c1cc2cc(C)ccc2[nH]c1=O)c1nnnn1CCOC (stereo not drawn)	1	i	3	-7	74*	3
CC(=O)Nc1ccc(N=Cc2c(O)c(C(=O)Nc3ccccc3)cc3ccccc23)cc1	70*	i	30	-229	12	103*
Cc1cc(C)c2c(CC(=O)NNC(=O)c3ccccc3)coc2c1	.	.	.	.	24	.
CCOc1ccc(NC(=S)NNC(=O)CC(C)O)cc1 (stereo not drawn)	0	i	0	1	-24	0
CC1Cc2ccccc2N1c1ncnc(N)c1[N+](=O)[O-] (stereo not drawn)	0	i	68*	3	37	0
COc1ccccc1OCc1nnc(SCC(=O)NCc2ccco2)n1Cc1ccco1	2	i	2	-21	65*	4
COc1ccc(CN2CCC(n3nccc3NC(=O)C3CCCC3)CC2)cc1	.	.	.	.	61*	.
Cc1cccc(C(=O)N/N=C2/SCC(=O)N2Cc2ccccc2)c1	1	i	-8	-11	45	2
CN1CCN(C(=O)C2CCCN(S(=O)(=O)c3ccc(Cl)cc3)C2)CC1 (stereo not drawn)	.	.	.	.	65*	.
CCOC(=O)C1=C(C)N=c2s/c(=C\c3cccc(OCC(=O)O)c3)c(=O)n2C1c1ccccc1 (stereo not drawn)	.	.	.	.	25	.
SMILES	ABCB1 inh	HSV replic up	PKD1 kinase inh	NCF1 inh	PHOSPHO1 block	ABCG2 inh
Cc1nn(CCc2nc(-c3ccco3)cs2)c2[nH]c(=O)cc(C(F)(F)F)c12	0	i	-1	-16	77*	3
COc1cc(NC(=O)COC(=O)c2ccc(C)c(S(=O)(=O)N3CCCCC3)c2)c(C)cc1[N+](=O)[O-]	1	i	-7	-24	1	7
Cc1ccc(C)c(NC(=O)CCN2CCN(CCO)CC2)c1	.	.	.	.	-19	.
CCC(C)(C)n1nnnc1C(c1cc2cc3c(cc2[nH]c1=O)OCO3)N1CCCCC1 (stereo not drawn)	0	.	3	-6	42	0
NC(=O)c1c(NC(NC(=O)c2ccco2)C(=O)c2ccc(Cl)cc2)sc2c1CCCC2 (stereo not drawn)	0	i	-5	-19	100*	2
CC(C)COc1ccc(CNC(=S)N/N=C/c2ccc([N+](=O)[O-])cc2)cc1	1	i	1	-12	95*	5
COc1ccc(Cn2nnnc2C(CC(C)C)N2CCC(C(N)=O)CC2)cc1 (stereo not drawn)	1	i	3	-13	66*	5
CC(C)=CCN1CCN(Cc2ccc(N3CCNC3=O)cc2)CC1CCO (stereo not drawn)	0	i	4	8	22	1
Cc1[nH]c(C)c(S(=O)(=O)NCc2ccc(OC(C)C)cc2)c1C(=O)N1CCCC1	.	.	.	.	29	.
CCOc1ccccc1NC(=S)NCc1ccccc1	.	.	.	.	30	.
Cc1ccccc1Cn1cc(NS(=O)(=O)c2cn(C)nc2C)cn1	.	.	.	.	14	.
O=C1Nc2ccc(F)cc2C12Nc1ccccc1-c1nnc(SCc3ccccc3Cl)nc1O2 (stereo not drawn)	-1	i	-21	39*	-38	-1
O=C1CCCC(=O)N1c1ccc(N2CCN(c3ccc([N+](=O)[O-])cc3)CC2)c([N+](=O)[O-])c1	1	i	-3	-2	-11	13
O=Nc1c(-c2c(O)[nH]c3cc(Br)ccc23)[nH]c2ccccc12	.	.	.	.	10	.
CCc1nnc(NC(=O)c2cc(-c3ccccn3)nc3ccc(Br)cc23)s1	.	.	.	.	72*	.
Cc1ccc(NS(=O)(=O)c2ccc3c(c2)NC(=O)CCS3)c(Br)c1	.	.	.	.	65*	.
C=CCNC(=O)c1ccc(NC(=O)C2=CSCCO2)cc1	.	.	.	.	17	.
COc1cccc(CNC(=O)Cn2cccc2C(=O)c2ccccc2C)c1	.	.	.	.	64*	.
O=C(Cc1ccc(S(=O)(=O)N2CCOCC2)s1)Nc1nc2c(s1)CCCC2	0	i	0	-27	94*	-1
Cc1ccc(C#N)c(SCC(=O)Nc2nccs2)n1	0	i	6	-17	3	7
Cc1ccc(/C=c2\sc3nc(-c4ccco4)nn3c2=O)o1	-7	i	4	-79	19	-5
Cc1occc1C(=O)NNC(=O)C1CC1	2	i	3	-3	-5	3
Cc1cc(C(=O)OCC(=O)Nc2c(F)cccc2F)c(C)n1-c1ccccc1	1	i	-8	-9	64*	2
Cc1ccc(S(=O)(=O)N/N=C/c2cc(Br)ccc2O)cc1	.	i	.	-7	6	.
O=C(CCCc1nc2ccccc2s1)Nc1nccs1	-5	i	0	-7	92*	-4
